“Also recorded” adds a separate entry of the source.
Biological target: CK2α catalytic subunit (Homo sapiens, UniProt P68400)
Experiment: In vitro phosphorylation assay of CK2α with peptide substrate RRRADDSDDDDD
Assay type: biochemical
Conditions: substrate RRRADDSDDDDD
Procedure, shortened: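 Activity is expressed as % of no-peptide control, as the mean of at least three independent experiments. Full-length murine NBD1ΔF508 (389–673) tests were run at 350 μM ATP.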

Sequence of CK2α catalytic subunit (P68400 whole entry): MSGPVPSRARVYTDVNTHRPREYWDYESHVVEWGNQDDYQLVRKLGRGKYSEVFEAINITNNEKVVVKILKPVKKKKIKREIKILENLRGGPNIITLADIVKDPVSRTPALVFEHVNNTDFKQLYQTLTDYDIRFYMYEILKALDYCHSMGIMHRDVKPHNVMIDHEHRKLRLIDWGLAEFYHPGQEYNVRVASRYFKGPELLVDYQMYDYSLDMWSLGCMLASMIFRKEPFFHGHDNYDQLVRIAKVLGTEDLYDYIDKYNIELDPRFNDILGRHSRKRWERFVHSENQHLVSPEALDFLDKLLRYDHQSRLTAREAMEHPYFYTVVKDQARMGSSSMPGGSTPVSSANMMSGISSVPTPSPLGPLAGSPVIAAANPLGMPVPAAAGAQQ

Substance	onset of stimulation of CK2α catalytic activity (β-peptide alone)	inhibitory efficacy on CK2α (in words) (compared with the parent peptide)
β-peptide: peptide reproducing the C-terminal segment of the CK2 β-subunit encompassing residues 182–203 (QFVPRLYGFKIHPMAYQLQLQA; UniProt P67870 182-203, looked up, fragment) [reference compound]	50 µM	–
CFTRΔI507 peptide: CFTR(500–518) peptide with Ile^507 deleted (GTIKENIFGVSYDEYRYR)	–	loss in inhibitory efficacy; also recorded: unable to exert the same efficacy of the CFTRΔF508 peptide

— paper PMC3026963 (The Biochemical journal, 2010)
